Tests used:
Format in all cases: functional, Canis lupus familiaris
Canis familiaris [1] = test: In vivo inhibitory effect on Cyclical flow reductions (CFR) induced by intracoronary platelet aggregation in stenosed Canine coronary arteries at iv dose of 30 ug/kg +3 ug/kg/min (n=4)
How it was run: (§1)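 Adult mongrel dogs (10-15 kg, either sex), sodium pentobarbital anesthesia (30 mg/kg iv), positive-pressure ventilation. Aortic pressure via femoral artery catheter. Drug given iv via femoral vein in saline as mesylate/bismesylate salt, bolus then constant infusion. Values mean ± SEM.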

Canis familiaris [2] = test: Time interval between the end of treatment and restoration of the CFR pattern of blood flow to control levels at iv dose of 100 ug/kg +10 ug/kg/min (n=10)
How it was run: (§2)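 Anesthetized open-chest mongrel dogs (10-15 kg) with partially obstructed circumflex coronary artery; iv bolus plus constant infusion of drug in saline as mesylate/bismesylate salt. Duration scored as the time from the end of drug treatment until the cyclic flow reduction pattern returns to control levels. Mean ± SEM.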

Canis familiaris [3] = test: In vivo inhibitory effect on Cyclical flow reductions (CFR) induced by intracoronary platelet aggregation in stenosed Canine coronary arteries at iv dose of 300 ug/kg +30 ug/kg/min (n=4); how it was run: as §1
Canis familiaris [4] = test: Time interval between the end of treatment and restoration of the CFR pattern of blood flow to control levels at iv dose of 300 ug/kg +30 ug/kg/min (n=4); how it was run: as §2
Canis familiaris [5] = test: Time interval between the end of treatment and restoration of the CFR pattern of blood flow to control levels at iv dose of 1000 ug/kg +100 ug/kg/min (n=4); how it was run: as §2
Canis familiaris [6] = test: In vivo inhibitory effect on Cyclical flow reductions (CFR) induced by intracoronary platelet aggregation in stenosed Canine coronary arteries at iv dose of 1000 ug/kg +100 ug/kg/min (n=4); how it was run: as §1
Canis familiaris [7] = test: Time interval between the start of treatment and the first change in the CFR pattern of blood flow in the stenosed coronary artery at iv dose of 100 ug/kg +10 ug/kg/min (n=10)
How it was run: (§3)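 Stenosed circumflex coronary artery in pentobarbital-anesthetized open-chest mongrel dogs (10-15 kg), drug iv in saline (mesylate/bismesylate salt), bolus followed by constant infusion. Onset measured as the time from the start of drug treatment to the first change in the cyclic flow reduction pattern of coronary blood flow. Mean ± SEM.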

Canis familiaris [8] = test: In vivo inhibitory effect on Cyclical flow reductions (CFR) induced by intracoronary platelet aggregation in stenosed Canine coronary arteries at iv dose of 100 ug/kg +10 ug/kg/min (n=10); how it was run: as §1
Canis familiaris [9] = test: Time interval between the start of treatment and the first change in the CFR pattern of blood flow in the stenosed coronary artery at iv dose of 1000 ug/kg +100 ug/kg/min (n=4); how it was run: as §3
Canis familiaris [10] = test: Time interval between the start of treatment and the first change in the CFR pattern of blood flow in the stenosed coronary artery at iv dose of 300 ug/kg +30 ug/kg/min (n=4); how it was run: as §3
Canis familiaris [11] = test: In vivo inhibitory effect on Cyclical flow reductions (CFR) induced by intracoronary platelet aggregation in stenosed Canine coronary arteries at iv dose of 300 ug/kg +30 ug/kg/min (n=3); how it was run: as §1
Canis familiaris [12] = test: Time interval between the start of treatment and the first change in the CFR pattern of blood flow in the stenosed coronary artery at iv dose of 300 ug/kg +30 ug/kg/min (n=3); how it was run: as §3
Canis familiaris [13] = test: Time interval between the end of treatment and restoration of the CFR pattern of blood flow to control levels at iv dose of 100 ug/kg +10 ug/kg/min (n=3); how it was run: as §2
Canis familiaris [14] = test: In vivo inhibitory effect on Cyclical flow reductions (CFR) induced by intracoronary platelet aggregation in stenosed Canine coronary arteries at iv dose of 100 ug/kg +10 ug/kg/min (n=3); how it was run: as §1
Canis familiaris [15] = test: Time interval between the start of treatment and the first change in the CFR pattern of blood flow in the stenosed coronary artery at iv dose of 100 ug/kg +10 ug/kg/min (n=3); how it was run: as §3
Canis familiaris [16] = test: In vivo inhibitory effect on Cyclical flow reductions (CFR) induced by intracoronary platelet aggregation in stenosed Canine coronary arteries at iv dose of 300 ug/kg +30 ug/kg/min (n=2-4); how it was run: as §1
Canis familiaris [17] = test: Time interval between the start of treatment and the first change in the CFR pattern of blood flow in the stenosed coronary artery at iv dose of 300 ug/kg +30 ug/kg/min (n=2-4); how it was run: as §3

SMILES	Rating (Canis familiaris [1])	Time to offset (Canis familiaris [2]) [min]	Rating (Canis familiaris [3])	Time to offset (Canis familiaris [4]) [min]	Time to offset (Canis familiaris [5]) [min]	Rating (Canis familiaris [6])	Time to onset (Canis familiaris [7]) [min]	Rating (Canis familiaris [8])	Time to onset (Canis familiaris [9]) [min]	Time to onset (Canis familiaris [10]) [min]	Rating (Canis familiaris [11])	Time to onset (Canis familiaris [12]) [min]	Time to offset (Canis familiaris [13]) [min]	Rating (Canis familiaris [14])	Time to onset (Canis familiaris [15]) [min]	Rating (Canis familiaris [16])	Time to onset (Canis familiaris [17]) [min]
Cc1c(OCCN2CCN(C)CC2)ccc2c(=O)cc(N3CCOCC3)oc12	0	25	3	60	73	3	5	1.9	1	1							
Cc1c(OCCN2CCSCC2)ccc2c(=O)cc(N3CCOCC3)oc12				12							2.3	9	5.3	2	17		
Cc1c(OCCN2CCCCC2)ccc2c(=O)cc(N3CCOCC3)oc12				67	23	2.5			7							1.3	2

From ChEMBL document CHEMBL1126735, “Synthesis and biological evaluation of antiplatelet 2-aminochromones” (J Med Chem, 1993)
